According to ChEMBL document CHEMBL5257157, “Biological evaluation of novel amidino substituted coumarin-benzazole hybrids as promising therapeutic agents” (RSC Med Chem, 2023):
pEC50, pIC50: −log10 of the molar value.

Key:
[1] = Antioxidant activity assessed as DPPH radical scavenging activity incubated for 5 mins by absorbance based microplate reader analysis; format: functional
Procedure, shortened: (§1)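 Pure compounds tested in three colorimetric antioxidant assays, each run alongside the reference BHT. […] ABTS: direct reaction with ABTS•+ radical cation, reported as IC50. DPPH: scavenging of the stable DPPH radical by proton or electron donation, reported as IC50. FRAP: reducing power, expressed as mmolFe2+/mmolC.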

[2] = system: Zika virus; test: Antiviral activity against Zika virus Mr776 infected in human Huh-7 cells assessed as inhibition of virus-induced cytopathogenic effect incubated for 3 to 7 days by MTS assay; format: functional, organism-based; conditions: Mr776, Huh-7
[3] = system: CAPAN-1; test: Antiproliferative activity against human CAPAN-1 cells assessed as inhibition of cell growth incubated for 72 hrs by CellTiter96 Aqueous One Solution cell proliferation assay; format: functional, cell-based; conditions: CAPAN-1, 72 h
[4] = system: Human coronavirus OC43; test: Antiviral activity against HCoV-OC43 infected in human HEL 299 cells assessed as inhibition of virus-induced cytopathogenic effect incubated for 3 to 7 days by MTS assay; format: functional, organism-based; conditions: Betacoronavirus 1, HEL 299
[5] = system: Human alphaherpesvirus 1; test: Antiviral activity against HSV-1 KOS infected in human HEL 299 cells assessed as inhibition of virus-induced cytopathogenic effect incubated for 3 to 7 days by MTS assay; format: functional, organism-based; conditions: Human alphaherpesvirus 1, KOS
[6] = system: NCI-H460; test: Antiproliferative activity against human NCI-H460 cells assessed as inhibition of cell growth incubated for 72 hrs by CellTiter96 Aqueous One Solution cell proliferation assay; format: functional, cell-based; conditions: NCI-H460, 72 h
[7] = system: Respiratory syncytial virus; test: Antiviral activity against RSV infected in human HEL 299 cells assessed as inhibition of virus-induced cytopathogenic effect incubated for 3 to 7 days by MTS assay; format: functional, organism-based
[8] = system: Influenza B virus; test: Antiviral activity against influenza B virus infected in dog MDCK cells assessed as inhibition of virus-induced cytopathogenic effect incubated for 3 to 7 days by MTS assay; format: functional, organism-based
[9] = system: Influenza A virus; test: Antiviral activity against influenza virus H3N2 infected in dog MDCK cells assessed as inhibition of virus-induced cytopathogenic effect incubated for 3 to 7 days by MTS assay; format: functional, organism-based
[10] = system: HL-60; test: Antiproliferative activity against human HL-60 cells assessed as inhibition of cell growth incubated for 72 hrs by CellTiter96 Aqueous One Solution cell proliferation assay; format: functional, cell-based; conditions: HL-60, 72 h
[11] = Cytotoxicity against human HEL 299 cells assessed as inhibition of cell growth incubated for 72 hrs by CellTiter96 Aqueous One Solution cell proliferation assay; format: toxicity, cell-based
[12] = Antiproliferative activity against human DND41 cells assessed as inhibition of cell growth incubated for 72 hrs by CellTiter96 Aqueous One Solution cell proliferation assay; format: functional, cell-based; conditions: DND41, 72 h
[13] = system: Yellow fever virus; test: Antiviral activity against Yellow fever virus 17D infected in human Huh-7 cells assessed as inhibition of virus-induced cytopathogenic effect incubated for 3 to 7 days by MTS assay; format: functional, organism-based
[14] = system: K562; test: Antiproliferative activity against human K562 cells assessed as inhibition of cell growth incubated for 72 hrs by CellTiter96 Aqueous One Solution cell proliferation assay; format: functional, cell-based; conditions: K562, 72 h
[15] = Antioxidant activity assessed as ABTS radical scavenging activity incubated for 5 mins by absorbance based microplate reader analysis; format: functional; procedure, shortened: as §1
[16] = system: Human coronavirus 229E; test: Antiviral activity against HCoV-229E infected in human HEL 299 cells assessed as inhibition of virus-induced cytopathogenic effect incubated for 3 to 7 days by MTS assay; format: functional, organism-based
[17] = system: Z-138; test: Antiproliferative activity against human Z138 cells assessed as inhibition of cell growth incubated for 72 hrs by CellTiter96 Aqueous One Solution cell proliferation assay; format: functional, cell-based; conditions: Z-138, 72 h
[18] = Antioxidant activity assessed as reduction of Fe3+ complex to Fe2+ analogue by measuring mmolFe2+/mmolc by FRAP assay; format: functional; procedure, shortened: as §1
[19] = system: Huh-7; test: Cytotoxicity against human Huh-7 cells assessed as inhibition of cell growth incubated for 72 hrs by CellTiter96 Aqueous One Solution cell proliferation assay; format: functional
[20] = Antiviral activity against HCoV-NL63 infected in human Huh-7 cells assessed as inhibition of virus-induced cytopathogenic effect incubated for 3 to 7 days by MTS assay; format: functional, cell-based; conditions: Human coronavirus NL63, Huh-7
[21] = system: Influenza A virus; test: Antiviral activity against influenza virus H1N1 infected in dog MDCK cells assessed as inhibition of virus-induced cytopathogenic effect incubated for 3 to 7 days by MTS assay; format: functional, organism-based
[22] = system: LN-229; test: Antiproliferative activity against human LN-229 cells assessed as inhibition of cell growth incubated for 72 hrs by CellTiter96 Aqueous One Solution cell proliferation assay; format: functional, cell-based; conditions: LN-229, 72 h
[23] = Cytotoxicity against dog MDCK cells assessed as inhibition of cell growth incubated for 72 hrs by CellTiter96 Aqueous One Solution cell proliferation assay; format: toxicity, cell-based, Canis lupus familiaris
[24] = system: Sindbis virus; test: Antiviral activity against Sindbis virus infected in human Huh-7 cells assessed as inhibition of virus-induced cytopathogenic effect incubated for 3 to 7 days by MTS assay; format: functional, organism-based
[25] = system: CCRF-CEM; test: Antiproliferative activity against human CEM cells assessed as inhibition of cell growth; format: functional, cell-based

Row | Compound | pIC50 [1] | pEC50 [2] | pIC50 [3] | pEC50 [5] | pIC50 [6] | pEC50 [7] | pEC50 [8] | pEC50 [9] | pIC50 [10] | CC50 at 72 h [11] | pIC50 [12] | pEC50 [13] | pIC50 [14] | pEC50 [16] | pIC50 [17] | CC50 [19] | pEC50 [20] | pEC50 [21] | pIC50 [22] | CC50 at 72 h [23] | also measured
1 | Cc1ccc2oc(=O)c(-c3nc4cc(C5=NCCN5)ccc4[nH]3)c(Cl)c2c1 | 3.72 | < 4.00 | 4.99 | < 4.00 | 4.50 | < 4.00 | < 4.00 | < 4.00 | 4.67 | 77 µM | 5.24 | < 4.00 | 5.00 | < 4.00 | 5.19 | < 0.8 µM | < 4.00 | < 4.00 | 5.04 | 10 µM | pEC50 [4]: < 4.00; pIC50 [15]: 3.46; Activity [18]: 47.1 mmol/mmol; pEC50 [24]: < 4.00
2 | COc1cc([C@@H]2c3cc4c(cc3[C@@H](O[C@@H]3O[C@@H]5CO[C@@H](C)O[C@H]5[C@H](O)[C@H]3O)[C@H]3COC(=O)[C@H]23)OCO4)cc(OC)c1O [ETOPOSIDE] |  |  | 5.84 |  | 5.44 |  |  |  | 6.38 |  | 5.55 |  | 5.75 |  | 6.07 |  |  |  | 6.37 |  | 
3 | CCN(CC)c1ccc2cc(-c3nc4ccccc4[nH]3)c(=N)oc2c1 |  |  |  |  |  |  |  |  |  |  |  |  |  |  |  |  |  |  |  |  | pIC50 [25]: 7.23
4 | O=c1[nH]c(=O)n([C@H]2C[C@H](O)[C@@H](CO)O2)cc1/C=C/Br [BRIVUDINE] |  |  |  | 7.30 |  |  |  |  |  | > 100 µM |  |  |  |  |  |  |  |  |  |  | 
5 | O=c1oc2ccc(Br)cc2c(Cl)c1-c1nc2cc(C3=NCCCN3)ccc2[nH]1 | 3.96 | 5.03 | 4.27 | < 4.00 | < 4.00 | 4.13 | 5.05 | 4.29 | < 4.00 | > 100 µM | 4.31 | 4.95 | 4.23 | < 4.00 | 4.28 | > 100 µM | < 4.00 | 4.36 | < 4.00 | > 100 µM | pEC50 [4]: 4.11; pIC50 [15]: 3.44; Activity [18]: 95.1 mmol/mmol; pEC50 [24]: 4.23
6 | O=c1oc2ccc(Br)cc2c(Cl)c1-c1nc2cc(C3=NCCN3)ccc2[nH]1 | 3.89 | < 4.00 | 4.52 | < 4.00 | < 4.00 | < 4.00 | < 4.00 | < 4.00 | 4.30 | 51.6 µM | 5.21 | < 4.00 | 5.01 | < 4.00 | 5.19 | 2.3 µM | < 4.00 | 4.79 | 4.39 | 59 µM | pEC50 [4]: < 4.00; pIC50 [15]: 3.59; Activity [18]: 130 mmol/mmol; pEC50 [24]: < 4.00
7 | O=c1oc2ccccc2c(Cl)c1-c1nc2cc(C3=NCCCN3)ccc2[nH]1 | 4.15 | < 4.00 | 4.16 | < 4.00 | < 4.00 | < 4.00 | < 4.00 | < 4.00 | 4.27 | 87.4 µM | 4.72 | < 4.00 | < 4.00 | < 4.00 | 4.35 | 61.7 µM | < 4.00 | < 4.00 | < 4.00 | 81.7 µM | pEC50 [4]: < 4.00; pIC50 [15]: 3.54; Activity [18]: 38.3 mmol/mmol; pEC50 [24]: < 4.00
8 | NC(=O)c1ncn([C@@H]2O[C@H](CO)[C@@H](O)[C@H]2O)n1 [RIBAVIRIN] |  | < 3.60 |  |  |  | 4.97 | 5.55 | 5.40 |  | > 250 µM |  | < 3.60 |  | 4.08 |  | 8.9 µM | < 3.60 | 4.98 |  | 67 µM | 
